Assay results pooled from the literature.
pIC50: −log10 of the molar value.
SLC22A8: Organic anion transporter 3 (SLC22A8, Homo sapiens, UniProt Q8TCC7)
SIRT2: NAD-dependent protein deacetylase sirtuin-2 (SIRT2, Homo sapiens, UniProt Q8IXJ6)
RORC: Nuclear receptor ROR-gamma (RORC, Homo sapiens, UniProt P51449)
CDC7: Cell division cycle 7-related protein kinase (CDC7, Homo sapiens, UniProt O00311)
Maoa: Amine oxidase [flavin-containing] A (Maoa, Rattus norvegicus, UniProt P21396)
AMY2: Pancreatic alpha-amylase (AMY2, Sus scrofa, UniProt P00690)

Compound	target	assay	setting	pIC50
COc1cc(N2CCN(C)CC2)ccc1Nc1ncc2c(n1)N(C)c1ccccc1C(=O)N2	Serine/threonine-protein kinase DCLK1 (DCLK1, Homo sapiens, UniProt O15075)	enzyme activity, inhibitor, mobility shift	–	< 6.00
OC[C@@H]1[C@@H](O)[C@H](O)[C@@H](O)[C@@H]2O[C@H]12	Beta-glucosidase (GBA2, Homo sapiens, UniProt Q9HCG7)	enzyme activity, inhibitor	pH 7, lysate	5.13
C=C(CC)C(=O)c1ccc(OCC(=O)O)c(Cl)c1Cl	SLC22A8	transporter uptake, inhibitor	–	6.18
CCCCCCCCCCCCNC(=S)NCCCC[C@H](NC(C)=O)C(=O)N[C@@H](C)C(=O)N[C@@H](CCCNC(=N)N)C(N)=O	SIRT2	enzyme activity, inhibitor	–	7.30
CCCN1CCN(c2ccc(-c3cncc(Cl)c3N3CCC4(CCNC4=O)CC3)cc2)CC1	Cyclin-dependent kinase 19, with cyclin C (CDK19, Homo sapiens, UniProt Q9BWU1)	ligand displacement	–	8.15
CN1CCN(c2ccnc(C(=O)N3CCC[C@H](C(=O)Nc4cccc(-c5ccc(C(N)=O)cc5)c4)C3)c2)CC1	Histone lysine demethylase PHF8, PHD (PHF8, Homo sapiens, UniProt Q9UPP1)	cell-free assay, inhibitor, TR-FRET	–	< 4.00
Cc1ccc(NC(=O)c2ccc(C)c(C(F)(F)F)c2)cc1C#Cc1nn(C2CCC(O)CC2)c2ncnc(N)c12 (stereo not drawn)	Fibroblast growth factor receptor 3 (FGFR3, Homo sapiens, UniProt P22607)	enzyme activity, inhibitor, radiometric	–	6.92
O=S(=O)(c1cccc(C(F)(F)F)c1)N1c2cc(OCc3c(F)cncc3Cl)ccc2CC1C(F)(F)F (stereo not drawn)	RORC	ligand displacement, radioligand	–	6.54
CC(C)[C@H](N)c1nc2cc(-c3cn[nH]n3)sc2c(=O)[nH]1	CDC7	enzyme activity, inhibitor	–	5.44
O=c1oc(Cl)c(Cl)c2ccccc12	Chymotrypsinogen A (Bos taurus, UniProt P00766)	enzyme activity, inhibitor, fluorescence	–	5.55
CCCCCCCCCCCCNC(=S)NCCCC[C@H](NC(=O)OCc1ccccc1)C(=O)N[C@@H](Cc1c[nH]c2ccccc12)C(=O)N[C@@H](CCCNC(=N)N)C(N)=O	SIRT2	enzyme activity, inhibitor	–	6.82
C=C(C)[C@@H]1CCC(C)=C[C@H]1c1c(O)cc(CCCCC)cc1O	Prostaglandin E synthase (PTGES, Homo sapiens, UniProt O14684)	enzyme activity, inhibitor	–	< 5.00
CC(=NN=C1CS(=O)(=O)N(C)c2ccccc21)c1ccc(C)s1	Maoa	enzyme activity, inhibitor, fluorescence	–	5.90
CCCCCCCCCCCCCC(=S)NCCCC[C@H](NC(=O)OCc1ccccc1)C(=O)N[C@@H](Cc1c[nH]c2ccccc12)C(=O)NC(C)C	SIRT2	enzyme activity, inhibitor	–	5.92
COc1ccc2c(Oc3ccc4c(C(=O)Nc5ccccc5N)cccc4c3)ccnc2c1	Voltage-dependent L-type calcium channel subunit alpha-1C (CACNA1C, Homo sapiens, UniProt Q13936)	ion current, inhibitor	–	< 5.00
COc1cc(C=Cc2cc(-c3ccccc3)nc(O)n2)ccc1O	AMY2	enzyme activity, inhibitor, absorbance	–	4.63
CCCCCCCC/C=C\CCCCCCCC(=O)Oc1ccc2ccc(=O)oc2c1	DNA polymerase I, thermostable (polA, Thermus aquaticus, UniProt P19821)	enzyme activity, inhibitor	–	< 3.70
CC(=O)Oc1ccccc1C(=O)Nc1ncc([N+](=O)[O-])s1	SLC22A8	transporter uptake, inhibitor	–	6.81

Compound	target	assay	setting	pIC50
CCNC(=O)[C@H](CCCNC(=N)CF)NC(=O)c1ccccc1	Protein-arginine deiminase type-3 (PADI3, Homo sapiens, UniProt Q9ULW8)	enzyme activity, inhibitor	–	3.80
O=S(=O)(c1cccc(C(F)(F)F)c1)N1c2cc(OCc3c(Cl)cncc3Cl)ccc2CC1C(F)(F)F (stereo not drawn)	RORC	ligand displacement, radioligand	–	6.82
CNC(=O)c1cc2c(Oc3ccc(NC(=O)C4(C(=O)Nc5ccc(F)cc5)CC4)cc3)ccnc2cc1OC	Tyrosine-protein kinase FRK (FRK, Homo sapiens, UniProt P42685)	enzyme activity, inhibitor, radiometric	–	7.89
O=S(=O)(c1cccc(C(F)(F)F)c1)N1CCc2ccc(OCc3c(F)cccc3Cl)cc21	RORC	ligand displacement, radioligand	–	6.92
CC(C)[C@H](N)c1nc2cc(-c3ccnc(Cl)c3)sc2c(=O)[nH]1	CDC7	enzyme activity, inhibitor	–	5.66
O=C(O)c1ccnc2c(O)cccc12	Lysine-specific demethylase 4D (KDM4D, Homo sapiens, UniProt Q6B0I6)	enzyme activity, inhibitor, AlphaScreen	–	5.14
O=C1Nc2ccc(Cl)cc2/C1=N/NS(=O)(=O)c1ccc(Br)cc1	AMY2	enzyme activity, inhibitor	–	4.89
O=S(=O)(c1ccccc1)N1CCc2ccc(OCc3c(F)cccc3Cl)cc21	RORC	ligand displacement, radioligand	–	6.10
CCCCCCCCCCCCNC(=S)NCCCC[C@H](NC(=O)OCc1ccccc1)C(=O)N[C@@H](Cc1c[nH]c2ccccc12)C(=O)N[C@@H](CCCCN)C(N)=O	SIRT2	enzyme activity, inhibitor	–	6.66
CN1CCN(c2ccc(Nc3ncc4cc(C#N)c(=O)n(C5CCCC5)c4n3)cc2)CC1	Ribosomal protein S6 kinase alpha-1 (RPS6KA1, Homo sapiens, UniProt Q15418)	enzyme activity, inhibitor	–	6.33
O=S(=O)(c1ccnc(C(F)(F)F)c1)N1CCc2ccc(OCc3c(F)cccc3Cl)cc21	RORC	ligand displacement, radioligand	–	6.64
CC(=NN=C1CS(=O)(=O)N(C)c2ccccc21)c1cc(Cl)sc1Cl	Maoa	enzyme activity, inhibitor, fluorescence	–	5.61
O=S(=O)(c1cccc(C(F)(F)F)c1)N1CCc2ccc(OCc3c(Cl)cccc3Cl)cc21	RORC	ligand displacement, radioligand	–	6.89
CCn1ncc2c1-c1cnc(N)c(c1)O[C@H](C)c1cc(F)ccc1-c1nn(C)nc1C2	Tyrosine-protein kinase Fer (FER, Homo sapiens, UniProt P16591)	enzyme activity, inhibitor, radiometric	–	7.62
COc1cc(Cl)ccc1COc1ccc2c(c1)N(S(=O)(=O)c1cccc(C(F)(F)F)c1)CC2	RORC	ligand displacement, radioligand	–	6.46
Cc1cnc(-c2ccc(-c3ccc(NC(=O)Nc4c(F)cc(F)cc4F)cc3F)c3c2C(=O)NC3)[nH]1	Serine/threonine-protein kinase 24 (STK24, Homo sapiens, UniProt Q9Y6E0)	enzyme activity, inhibitor	–	7.38
O=S(=O)(c1cccc(C(F)(F)F)c1)N1c2cc(OCc3c(F)cccc3Cl)ccc2CC1C(F)(F)F (stereo not drawn)	RORC	ligand displacement, radioligand	–	6.72
O=C1Nc2ccccc2/C1=N/NS(=O)(=O)c1cc(Cl)cc(Cl)c1O	AMY2	enzyme activity, inhibitor	–	5.80
